{"source": "paper PMC3683132", "about": "(ACS chemical biology, 2013)", "key": {"[1]": {"system": "(CUG)960 foci in HeLa cells transfected with DMPK-CUG960 and GFP-MBNL1", "test": "FISH / confocal microscopy of ribonuclear foci in fixed DM1 cell model", "assay_type": "cell-based", "settings": "50 µM, 48 h", "method_in_brief": "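HeLa cells (ca. 120,000/well, on coverslips) were co-transfected next day at 70–80% confluence with 500 ng DMPK–CUG960 (or CUG0 control) and 500 ng GFP-MBNL1 plasmids using Lipofectamine. After 4 h the medium was changed and test compound added (20–100 µM) for two days; 50 µM spermine served as the control compound. Cells were fixed (4% PFA), permeabilized and probed with Cy3-(CAG)10 for 2 h at 37 °C. Nuclei were stained with TO-PRO-3 and scored by confocal microscopy; results are mean ± standard error of ≥3 independent experiments with two-tailed p-values.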"}, "[2]": {"system": "insulin receptor (IR) pre-mRNA alternative splicing", "test": "IR splicing assay", "assay_type": "cell-based", "settings": "50 µM, DM1 cell model"}}, "data": [{"smiles": "NCCCNCCCCNCCCN", "note": "[spermine, reference compound]", "values": [{"measurement": "effect on (CUG)960 foci", "setting": "[1]", "value": "no effect"}, {"measurement": "effect on the IR mis-splicing", "setting": "[2]", "value": "no effect"}]}]}
